Hits are enriched below; roughly 2.9% of the tested compounds scored in any of these assays.
S100A4 MyoIIA = inhibitors of human S100A4 binding to myosin IIA peptide | P26447 | S100A4/TAMRA-MyoIIA peptide fluorescence polarization | inhibition, % at 10.7 µM | actives 0.14% (n = 360,000);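 active = mean inhibition of at least 70% across replicates, with every replicate also reaching that level; inconclusive = mean inhibition reaches 70% but some replicates fall short; inactive = mean inhibition below 70%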
Target sequence (P26447 whole entry, looked up): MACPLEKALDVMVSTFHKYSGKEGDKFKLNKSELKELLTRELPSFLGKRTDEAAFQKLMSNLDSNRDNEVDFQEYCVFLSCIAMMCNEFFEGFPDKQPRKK
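Assay system: human S100A4 monomer with TAMRA-labelled myosin IIA peptide / Buffer or medium: Calcium-containing HEPES buffer, pH 7.2 / Reagent: TAMRA-labelled myosin IIA heavy-chain peptide probe, 5 nM / Compound: one dose per compound / Timing: polarization read 5 min after assay mix addition, stable 5–60 min / Benchmarks: neutral control DMSO, positive control TFP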
DENV2 CPE rescue = protects cells from dengue virus 2 cytopathic effect; DENV2-infected cells, cytopathic effect rescue, plate reader; CPE inhibition, % at 9.99 µM; actives 1.7% (n = 350,000); in the data active = CPE inhibition above about 20%, passing the limit was not always enough; inconclusive = no clear call, values can overlap the other calls; tested in BHK-21 cells
PGC1a acetyl inh = modulators of PGC1a acetylation; U2OS PGC1a acetylation, AlphaScreen anti-acetyl-lysine; with virally co-expressed GCN5 acetyltransferase; inhibition, % at 15.6 µM; AID 651687; actives 0.17% (n = 350,000);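 active = every replicate shows inhibition of at least 40%; inconclusive = mean inhibition at least 40% but some replicate below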
Statin myotox sup = suppressors of simvastatin-induced myotoxicity in C2C12 myotubes; ATP luminescence, 48 h; scaled: DMSO 0, geranylgeraniol control 100; rescue of ATP level, % at 7.49 µM; actives 0.78% (n = 330,000);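 active = mean ATP rescue above about 67%, or every replicate alone reaching that limit, limit read from the data, passing the limit was not always enough; inconclusive = no clear call, values can overlap the other calls; inactive = mean under the limit and some replicate under it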;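 note: myotubes were challenged with 10 µM simvastatin during compound exposure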
SIRT5 inh = inhibitors of human sirtuin-5 desuccinylase. Q9NXA8. Purified SirT5, succinyl-peptide AMC, trypsin-coupled fluorescence. inhibition, % at 15 µM. actives 1.1% (n = 330,000); in the data active = inhibition above about 15%; inconclusive = no clear call, values can overlap the other calls
Target sequence (Q9NXA8 whole entry, looked up): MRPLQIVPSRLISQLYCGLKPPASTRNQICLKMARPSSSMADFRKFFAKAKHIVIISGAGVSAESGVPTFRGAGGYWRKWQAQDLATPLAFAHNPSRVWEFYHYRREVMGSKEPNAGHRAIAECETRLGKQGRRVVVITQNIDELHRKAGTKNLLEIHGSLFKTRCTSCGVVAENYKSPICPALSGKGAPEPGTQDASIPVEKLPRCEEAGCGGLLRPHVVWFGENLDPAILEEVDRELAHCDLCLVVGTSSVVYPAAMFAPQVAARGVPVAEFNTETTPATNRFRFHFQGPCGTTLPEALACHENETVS
Hits are given with their value; – = inactive; ? = inconclusive; · = not tested or not shown.

SMILES	S100A4 MyoIIA	DENV2 CPE rescue	PGC1a acetyl inh	Statin myotox sup	SIRT5 inh
Cc1ccc(S(=O)(=O)Nc2ccc3c(c2)C(=O)N([C@@H](C)CO)C[C@H](C)[C@H](CN(C)Cc2ccccc2)OCCCC[C@H](C)O3)cc1	·	–	–	·	·
C[C@H](CO)N1C[C@H](C)[C@H](CN(C)S(=O)(=O)c2cccs2)Oc2c(NC(=O)CCCCCC(=O)Nc3ccccc3N)cccc2C1=O	–	22	–	·	–
O=C(NCCS(=O)(=O)NCCCc1ccccc1)c1ccccc1	93.6	–	·	·	–
CC=Cc1ccc2n(c1=O)C[C@H]1[C@H](CO)[C@@H](C(=O)N(C)C)N(C(=O)CC)[C@@H]21 (mixture of isomers)	–	–	–	·	–
COc1cc(=O)[nH]c(SC(C)C(=O)Nc2cccc3ccccc23)n1 (stereo unspecified)	–	–	·	–	74.9
COCC#Cc1ccc2c(c1)O[C@@H](CN(C)S(=O)(=O)c1cccc(F)c1)[C@H](C)CN([C@H](C)CO)S2(=O)=O	–	?	–	–	–
COc1ccc(NC(=O)N(C)C[C@@H]2OCCCC[C@@H](C)Oc3ccc(NC(=O)Nc4ccc(F)cc4)cc3C(=O)N([C@H](C)CO)C[C@@H]2C)cc1	–	–	–	·	18
CC1CCN(CC(O)COc2ccc(OCC(O)CN3CCC(C)CC3)cc2)CC1 (stereo unspecified)	–	–	·	–	–
O=C1Nc2ccccc2SC1c1ccccc1 (stereo unspecified)	–	25	–	–	–
COc1ccc(C(=O)N/N=C(\C)CC(=O)Nc2ccc(N(C)C)cc2)c(OC)c1	–	116	–	–	–
COc1cc2c(cc1OC)CN(C(=O)[C@H]1[C@@H]3C(=O)O[C@@H](c4ccccc4)[C@@H](c4ccccc4)N3[C@@H](c3ccccc3OCCO)[C@]13C(=O)Nc1ccc(C#CC4(O)CCCCCC4)cc13)CC2	–	–	–	·	–
CC(Sc1nc(-c2ccc(F)cc2)cs1)C(=O)N1c2ccccc2CC1C (stereo unspecified)	–	–	·	·	26
COc1ccc(S(=O)(=O)Nc2ccc3c(c2)C(=O)N([C@H](C)CO)C[C@H](C)[C@@H](CN(C)Cc2ccc(C(F)(F)F)cc2)OCCCC[C@@H](C)O3)cc1	–	–	–	·	–
C[C@H](CO)N1C[C@H](C)[C@@H](CN(C)C(=O)C2CCCCC2)Oc2ncc(C#Cc3cccc(F)c3)cc2C1=O	–	–	–	–	–
CCC(=O)N[C@@H]1CC[C@H](CC(=O)NCC2CCCCC2)O[C@H]1CO	–	?	–	–	–
CCCNC(=O)N(C)C[C@H]1Oc2cc(C#CC(C)C)ccc2S(=O)(=O)N([C@H](C)CO)C[C@H]1C	–	–	–	–	–
COc1ccc2c3c(n(C)c2c1)[C@H](CO)N(C)CC31CN(S(C)(=O)=O)C1	·	23	–	·	·
O=C1C=C(c2cc(Cl)cc(Cl)c2)C[C@@H](c2ccc3c(c2)OCO3)C1	–	28	·	–	·
C[C@@H]1CCCCO[C@@H](CN(C)C(=O)CCC(F)(F)F)[C@H](C)CN([C@H](C)CO)C(=O)c2cc(NC(=O)c3ccccc3)ccc2O1	–	–	–	·	–
CCOC(=O)C(C)Oc1cc(Cl)c(C=O)cc1OC (stereo unspecified)	–	–	–	·	15.8
O=P(CCCCCCCCCP(=O)(c1ccccc1)c1ccccc1)(c1ccccc1)c1ccccc1	·	·	78.3	–	·
C[C@@H]1CN([C@@H](C)CO)C(=O)Cc2cc(NC(=O)CCCCCC(=O)Nc3ccccc3N)ccc2O[C@H]1CN(C)Cc1ccccc1	–	–	–	?	–
O=C(NCCc1c[nH]c2ccccc12)/C(=C/c1ccco1)NC(=O)c1ccco1	–	–	–	·	–
C[C@H](NC(=O)[C@H]1[C@H](CO)[C@H]2Cn3c(cccc3=O)[C@@H]1N2C(=O)C1CC1)c1ccccc1	–	–	·	–	–
CCCN(C)C[C@@H]1Oc2cc(C#CCC(C)C)ccc2S(=O)(=O)N([C@H](C)CO)C[C@@H]1C	–	34	–	–	–
SMILES	S100A4 MyoIIA	DENV2 CPE rescue	PGC1a acetyl inh	Statin myotox sup	SIRT5 inh
CO[C@@H]1CN(C)C(=O)c2cc(NS(=O)(=O)c3ccc(C)cc3)ccc2OC[C@@H](C)N(C(=O)NC(C)C)C[C@@H]1C	–	–	–	–	–
Cc1cccc(C)c1NC(=O)N1CCCCCCC1	–	–	·	·	28.4
CN1CCN(C(=O)c2cc3sc4ccccc4c3s2)CC1	–	43.4	–	·	–
Cc1cccc(C(=O)Nc2nnc(-c3ccc(C(C)(C)C)cc3)s2)c1	·	·	–	82.9	·
O=C(C[C@@H]1CC[C@@H]2[C@H](COC[C@@H](O)CN2C(=O)Nc2ccc(F)cc2)O1)NC1Cc2ccccc2C1	–	–	–	–	–
Nc1ccc(-c2c3ccc(=O)cc-3oc3cc(O)ccc23)cc1C(=O)O	–	–	·	·	19
Cc1cc(C(=O)OCC(=O)Nc2cc(C(F)(F)F)ccc2N2CCOCC2)c(C)o1	·	·	–	94	·
Cc1ccc(S(=O)(=O)c2nc(S(C)(=O)=O)sc2N2CCC(O)CC2)cc1	–	–	–	–	–
CNC[C@H]1Oc2c(NC(=O)Nc3ccc(C(F)(F)F)cc3)cccc2C(=O)N([C@@H](C)CO)C[C@H]1C	93.3	–	–	–	–
CCC(=O)N(C)C[C@@H]1[C@@H](c2ccc(-c3ccccc3F)cc2)[C@H](CO)N1C(C)=O	–	–	–	–	22.0
Cc1ccc(S(=O)(=O)N(C)C[C@@H]2Oc3ccc(NS(=O)(=O)c4cccs4)cc3CC(=O)N([C@@H](C)CO)C[C@H]2C)cc1	–	–	–	–	–
C[C@H]1CN([C@@H](C)CO)C(=O)Cc2cc(NC(=O)C3CC3)ccc2O[C@H]1CN(C)C	–	–	–	–	–
C[C@H](CO)N1C[C@H](C)[C@@H](CN(C)S(=O)(=O)c2ccccc2)Oc2ncc(C#CCN(C)C)cc2C1=O	–	–	–	–	–
C[C@@H]1CN([C@H](C)CO)C(=O)Cc2cc(NC(=O)CCCCCC(=O)Nc3ccccc3N)ccc2O[C@H]1CN(C)Cc1ccc(Cl)c(Cl)c1	–	–	–	·	–
COc1ccc(S(=O)(=O)Nc2ccc3c(c2)C(=O)N([C@@H](C)CO)C[C@H](C)[C@@H](CN(C)C(=O)Nc2ccc(C(F)(F)F)cc2)OCCCC[C@H](C)O3)cc1	–	106	–	·	–
CCC(CC)CN1CCC(CN2C(=S)NC[C@@H]2[C@@H](C)CC)CC1	–	–	–	–	19
CCC1=C2CC[C@H]3C(=O)N(C)C(=O)[C@H]3[C@H]2[C@@]2(Cc3ccccc3)C(=NCCOC)OC(=O)N2C1=O	–	40	–	–	–
CCCCOP(=O)(c1ccc(N(C)C)cc1)C(Nc1ccccc1)c1ccccc1 (stereo unspecified)	–	–	–	–	–
COC(=O)c1c(-c2ccc(OC)cc2)sc2cc3c(cc12)OCO3	–	20.5	–	–	·

Compound activity as filed in PubChem BioAssay.
